Legend:
LOX IMVI = assay: Concentration required to kill 50% of human LOX IMVI melanoma cells; assay type: functional
How it was run: (§1)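 NCI 60-cell-line human tumour panel. Continuous 48 h drug exposure, then sulforhodamine B assay for cell viability. […] GI50 and TGI are generated from the same curves.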

L1210 = assay: The concentration required for inhibiting the growth of the murine L1210 leukemia cells by 50%; assay type: functional, cell-based; conditions: Mus musculus
How it was run: (§2)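 MTT growth inhibition in murine lines grown in DMEM with 10% FBS, HEPES, glutamine, pen/strep at 37 °C, 5% CO2. Seeded 80 000 cells/well, continuous drug exposure (DMSO stock diluted in DMEM) for 72 h, quadruplicate wells per concentration. MTT added for 4 h, formazan dissolved in acid 2-propanol, read at 570 nm (reference 630 nm). IC50 extrapolated from averaged absorbance curves.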

[1] = Concentration required to kill 50% of human RPMI-8226 leukemia cells; assay type: functional; how it was run: as §1
DU-145 = assay: Concentration required to kill 50% of human DU-145 prostate cancer cells; assay type: functional; how it was run: as §1
NCI-H322M = assay: Concentration required to kill 50% of human NCI-H322M non-small cell lung cancer cells; assay type: functional; how it was run: as §1
A498 = assay: Concentration required to kill 50% of human A-498 renal cancer cells; assay type: functional; how it was run: as §1
MDA-MB-231 = assay: Concentration required to kill 50% of human MDA-MB-231/ATCC breast cancer cells; assay type: functional; how it was run: as §1
HL-60 = assay: Concentration required to kill 50% of human HL-60 leukemia cells; assay type: functional; how it was run: as §1
SK-OV-3 = assay: Concentration required to kill 50% of human SK-OV-3 ovarian cancer cells; assay type: functional; how it was run: as §1
UACC-62 = assay: Concentration required to kill 50% of human UACC-62 melanoma cells; assay type: functional
How it was run: (§3)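 NCI 60-cell human cancer panel run at the National Cancer Institute. Cells exposed to compound for 48 h, with a sulforhodamine B read-out.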

SF-268 = assay: Concentration required to kill 50% of human SF-268 CNS cancer cells; assay type: functional; how it was run: as §1
OVCAR-5 = assay: Concentration required to kill 50% of human OVCAR-5 ovarian cancer cells; assay type: functional; how it was run: as §1
HCC 2998 = assay: Concentration required to kill 50% of human HCC2998 colon cancer cells; assay type: functional; how it was run: as §1
NCI/ADR-RES = assay: Concentration required to kill 50% of human NCI/ADR-RES breast cancer cells; assay type: functional; how it was run: as §1
KM12 = assay: Concentration required to kill 50% of human KM12 colon cancer cells; assay type: functional; how it was run: as §1
NCI-H460 = assay: Concentration required to kill 50% of human NCI-H460 non-small cell lung cancer cells; assay type: functional; how it was run: as §1
SK-MEL-5 = assay: Concentration required to kill 50% of human SK-MEL-5 melanoma cells; assay type: functional; how it was run: as §1
IGROV-1 = assay: Concentration required to kill 50% of human IGROV1 ovarian cancer cells; assay type: functional; how it was run: as §1
K562 [2] = assay: Concentration required to kill 50% of human K-562 leukemia cells; assay type: functional; how it was run: as §1
OVCAR-4 = assay: Concentration required to kill 50% of human OVCAR-4 ovarian cancer cells; assay type: functional; how it was run: as §1
OVCAR-3 = assay: Concentration required to kill 50% of human OVCAR-3 ovarian cancer cells; assay type: functional; how it was run: as §1
[3] = Concentration required to kill 50% of human T-47D breast cancer cells; assay type: functional, Cancer cell lines; how it was run: as §3
SNB-75 = assay: Concentration required to kill 50% of human SNB-75 CNS cancer cells; assay type: functional; how it was run: as §1
UO-31 = assay: Concentration required to kill 50% of human UO-31 renal cancer cells; assay type: functional; how it was run: as §3
OVCAR-8 = assay: Concentration required to kill 50% of human OVCAR-8 ovarian cancer cells; assay type: functional; how it was run: as §1
[4] = The concentration required for inhibiting the growth of the murine B16-F0 melanoma cells by 50%; assay type: functional; conditions: Mus musculus, B16F0; how it was run: as §2
EKVX = assay: Concentration required to kill 50% of human EKVX non-small cell lung cancer cells; assay type: functional; how it was run: as §1
NCI-H23 = assay: Concentration required to kill 50% of human NCI-H23 non-small cell lung cancer cells; assay type: functional; how it was run: as §1
RXF 393 = assay: Concentration required to kill 50% of human RXF 393 renal cancer cells; assay type: functional; how it was run: as §1
MOLT-4 = assay: Concentration required to kill 50% of human MOLT-4 leukemia cells; assay type: functional; how it was run: as §1
SK-MEL-2 = assay: Concentration required to kill 50% of human SK-MEL-2 melanoma cells; assay type: functional; how it was run: as §1
HOP-62 = assay: Concentration required to kill 50% of human HOP-62 non-small cell lung cancer cells; assay type: functional; how it was run: as §1
MDA-N = assay: Concentration required to kill 50% of human MDA-N breast cancer cells; assay type: functional; how it was run: as §1
K562 [5] = assay: The concentration required for inhibiting the growth of the human K562 chronic myeloid leukemia cells by 50%; assay type: functional, cell-based
How it was run: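 Drug exposure was […] in the dark, then cells were washed and plated at 10⁴ cells/well, eight wells per sample, and incubated 4 days. MTT was added for 5 h, formazan dissolved in DMSO and read at 550 nm.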

BT-549 = assay: Concentration required to kill 50% of human BT-549 breast cancer cells; assay type: functional; how it was run: as §1
HOP-92 = assay: Concentration required to kill 50% of human HOP-92 non-small cell lung cancer cells; assay type: functional; how it was run: as §1
SF-295 = assay: Concentration required to kill 50% of human SF-295 CNS cancer cells; assay type: functional; how it was run: as §1
SW-620 = assay: Concentration required to kill 50% of human SW-620 colon cancer cells; assay type: functional; how it was run: as §1
786-0 = assay: Concentration required to kill 50% of human 786-0 renal cancer cells; assay type: functional; how it was run: as §1
NCI-H522 = assay: Concentration required to kill 50% of human NCI-H522 non-small cell lung cancer cells; assay type: functional; how it was run: as §1
SN12C = assay: Concentration required to kill 50% of human SN12C renal cancer cells; assay type: functional; how it was run: as §1
PC-3 = assay: Concentration required to kill 50% of human PC-3 prostate cancer cells; assay type: functional; how it was run: as §1
[6] = Concentration required to kill 50% of human U-251 CNS cancer cells; assay type: functional; how it was run: as §3
MCF7S = assay: Concentration required to kill 50% of human MCF-7 breast cancer cells; assay type: functional; how it was run: as §1
HT-29 = assay: Concentration required to kill 50% of human HT-29 colon cancer cells; assay type: functional; how it was run: as §1
HCT-116 = assay: Concentration required to kill 50% of human HCT116 colon cancer cells; assay type: functional; how it was run: as §1
SNB-19 = assay: Concentration required to kill 50% of human SNB-19 CNS cancer cells; assay type: functional; how it was run: as §1
SK-MEL-28 = assay: Concentration required to kill 50% of human SK-MEL-28 melanoma cells; assay type: functional; how it was run: as §1
Malme-3M = assay: Concentration required to kill 50% of human MALME-3M melanoma cells; assay type: functional; how it was run: as §1
A549 = assay: Concentration required to kill 50% of human A549/ATCC non-small cell lung cancer cells; assay type: functional; how it was run: as §1
CAKI-1 = assay: Concentration required to kill 50% of human CAKI-1 renal cancer cells; assay type: functional; how it was run: as §1
SF-539 = assay: Concentration required to kill 50% of human SF-539 CNS cancer cells; assay type: functional; how it was run: as §1
COLO 205 = assay: Concentration required to kill 50% of human COLO 205 colon cancer cells; assay type: functional; how it was run: as §1
TK-10 = assay: Concentration required to kill 50% of human TK-10 renal cancer cells; assay type: functional; how it was run: as §3
NCI-H226 = assay: Concentration required to kill 50% of human NCI-H226 non-small cell lung cancer cells; assay type: functional; how it was run: as §1
Hs-578T = assay: Concentration required to kill 50% of human Hs 578.T breast cancer cells; assay type: functional; how it was run: as §1
HCT-15 = assay: Concentration required to kill 50% of human HCT-15 colon cancer cells; assay type: functional; how it was run: as §1
ACHN = assay: Concentration required to kill 50% of human ACHN renal cancer cells; assay type: functional; how it was run: as §1
P815 = assay: The concentration required for inhibiting the growth of the murine P815 mastocytoma cells by 50%; assay type: functional, cell-based; conditions: Mus musculus
How it was run: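 P815 cells grown in DMEM with 10% FBS, HEPES, glutamine and pen/strep, seeded at 80 000 cells/well. Drug in DMSO/DMEM was added to final concentrations from 1.0 × 10^-12 to 1.0 × 10^-4 M, continuous for 72 h at 37 °C, 5% CO2, in quadruplicate. MTT was added for 4 h and solubilised in acid 2-propanol, read at 570/630 nm. IC50 was extrapolated from mean absorbance curves.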

COc1cc2cc(C(=O)Nc3cc(N)c4ccccc4c3CCCl)[nH]c2c(OC)c1OC [CENTANAMYCIN]
Log 10 LC50 (LOX IMVI): -4.75 | IC50 (L1210): 180 nM | Log 10 LC50 [1]: >-4.3 | Log 10 LC50 (DU-145): >-4.3 | Log 10 LC50 (NCI-H322M): >-4.3 | Log 10 LC50 (A498): >-4.3 | Log 10 LC50 (MDA-MB-231): -4.58 | Log 10 LC50 (HL-60): >-4.3 | Log 10 LC50 (SK-OV-3): >-4.3 | Log 10 LC50 (UACC-62): -6.49 | Log 10 LC50 (SF-268): >-4.3 | Log 10 LC50 (OVCAR-5): -4.43 | Log 10 LC50 (HCC 2998): -6.65 | Log 10 LC50 (NCI/ADR-RES): -4.33 | Log 10 LC50 (KM12): >-4.3 | Log 10 LC50 (NCI-H460): -4.81 | Log 10 LC50 (SK-MEL-5): -4.85 | Log 10 LC50 (IGROV-1): >-4.3 | Log 10 LC50 (K562 [2]): >-4.3 | Log 10 LC50 (OVCAR-4): >-4.3 | Log 10 LC50 (OVCAR-3): >-4.3 | Log 10 LC50 [3]: >-4.3 | Log 10 LC50 (SNB-75): -5.78 | Log 10 LC50 (UO-31): >-4.3 | Log 10 LC50 (OVCAR-8): -4.69 | IC50 [4]: 150 nM | Log 10 LC50 (EKVX): -4.73 | Log 10 LC50 (NCI-H23): -5.07 | Log 10 LC50 (RXF 393): -6.86 | Log 10 LC50 (MOLT-4): >-4.3 | Log 10 LC50 (SK-MEL-2): -6.74 | Log 10 LC50 (HOP-62): >-4.3 | Log 10 LC50 (MDA-N): >-4.3 | IC50 (K562 [5]): 45 nM | Log 10 LC50 (BT-549): -5.76 | Log 10 LC50 (HOP-92): -4.42 | Log 10 LC50 (SF-295): >-4.3 | Log 10 LC50 (SW-620): >-4.3 | Log 10 LC50 (786-0): -4.58 | Log 10 LC50 (NCI-H522): -5.53 | Log 10 LC50 (SN12C): -5.65 | Log 10 LC50 (PC-3): -4.81 | Log 10 LC50 [6]: -5.21 | Log 10 LC50 (MCF7S): -4.54 | Log 10 LC50 (HT-29): -4.41 | Log 10 LC50 (HCT-116): -4.67 | Log 10 LC50 (SNB-19): >-4.3 | Log 10 LC50 (SK-MEL-28): >-4.3 | Log 10 LC50 (Malme-3M): >-4.3 | Log 10 LC50 (A549): >-4.3 | Log 10 LC50 (CAKI-1): >-4.3 | Log 10 LC50 (SF-539): >-4.3 | Log 10 LC50 (COLO 205): -4.69 | Log 10 LC50 (TK-10): -4.33 | Log 10 LC50 (NCI-H226): >-4.3 | Log 10 LC50 (Hs-578T): >-4.3 | Log 10 LC50 (HCT-15): >-4.3 | Log 10 LC50 (ACHN): >-4.3

COC(=O)c1[nH]c2c(O)cc(NC(=O)c3cc4cc(OC)c(OC)c(OC)c4[nH]3)c(CCCl)c2c1C(=O)OC
IC50 (L1210): 4200 nM | IC50 [4]: 6800 nM | IC50 (K562 [5]): 250 nM | IC50 (P815): 5400 nM

COc1cc2cc(C(=O)Nc3cc(OCc4ccccc4)c4ccccc4c3CCCl)[nH]c2c(OC)c1OC
IC50 (L1210): 51000 nM | IC50 [4]: > 100000 nM

COc1ccc(/C=C/C(=O)Nc2cc(N)c3ccccc3c2CCCl)c(OC)n1
IC50 (L1210): 180 nM | IC50 [4]: 62 nM

COc1cc2cc(C(=O)N3CC(CCl)c4c3cc(O)c3ccccc43)[nH]c2c(OC)c1OC (stereo unspecified)
IC50 (L1210): 8.4 nM | IC50 [4]: 78 nM | IC50 (K562 [5]): 28 nM

COc1cc2cc(C(=O)Nc3cc(N)c4ccccc4c3CCO)[nH]c2c(OC)c1OC
IC50 (L1210): 41000 nM | IC50 [4]: 60000 nM

Source: ChEMBL document CHEMBL1144439, “A novel class of in vivo active anticancer agents: achiral seco-amino- and seco-hydroxycyclopropylbenz[e]indolone (seco-CBI) analogues of the duocarmycins and CC-1065” (J Med Chem, 2005)
